Laboratory results: ChEMBL document CHEMBL4177742, “Synthesis and biological evaluation of 4β-(thiazol-2-yl)amino-4'-O-demethyl-4-deoxypodophyllotoxins as topoisomerase-II inhibitors” (Bioorg Med Chem Lett, 2018)
pIC50: −log10 of the molar value. The source made the active and inactive calls. No cut-off for these calls is given here.

Columns and labels:
A549 [1] = assay: Cytotoxicity against human A549 cells assessed as reduction in inhibition of cell growth incubated for 48 hrs by MTT assay; format: functional, cell-based; conditions: A549, 48 h
HepG2 = assay: Cytotoxicity against human HepG2 cells assessed as reduction in inhibition of cell growth incubated for 48 hrs by MTT assay; format: functional, cell-based; conditions: HepG2, 48 h
HeLa = assay: Cytotoxicity against human HeLa cells assessed as reduction in inhibition of cell growth incubated for 48 hrs by MTT assay; format: functional, cell-based
LoVo = assay: Cytotoxicity against human LoVo cells assessed as reduction in inhibition of cell growth incubated for 48 hrs by MTT assay; format: functional, cell-based
WI-38 = assay: Cytotoxicity against human WI38 cells assessed as reduction in inhibition of cell growth incubated for 48 hrs by MTT assay; format: cell-based; conditions: WI-38, 48 h
A549 [2] = assay: Inhibition of topoisomerase 2alpha protein expression in human A549 cells at 1 to 10 uM incubated for 12 hrs by Western blotting; format: functional, cell-based
In short: (§1)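 Topo-IIα and topo-IIβ expression was measured in A549 cells treated 12 h at 1, 5 and 10 μM, with etoposide (5 μM) as a reference treatment.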

A549 [3] = assay: Inhibition of topoisomerase 2beta protein expression in human A549 cells at 1 to 10 uM incubated for 12 hrs by Western blotting; format: functional, cell-based; in short: as §1
[4] = target: DNA topoisomerase 2-alpha (Homo sapiens) (UniProt P11388); assay: Inhibition of topoisomerase 2alpha in human A549 cells assessed as reduction in enzyme-mediated super coliling activity by measuring induction of pBR322 DNA relaxation at 100 uM incubated for 12 hrs by ethidium bromide staining based agarose gel electrophoresis method; format: cell-based
A549 [5] = assay: Induction of DNA double stranded breaks in human A549 cells assessed as increase in gamma-H2Ax level at 1 to 10 uM incubated for 12 hrs by Western blotting; format: functional, cell-based
In short: (§2)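 A549 cells exposed for 12 h to 1, 5 or 10 μM alongside vehicle and etoposide (5 μM) as a reference. Lysates were probed by western blotting for phospho-H2AX (Ser-139, γH2AX), p73 and phospho-ATM.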

A549 [6] = assay: Induction of DNA double stranded breaks in human A549 cells assessed as increase in gamma-H2Ax level at 1 to 5 uM incubated for 12 hrs by DAPI staining based immunofluorescence assay; format: functional, cell-based
In short: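 A549 cells were treated 12 h with vehicle, 1 μM or 5 μM, then immunostained with anti-γH2AX antibody and counterstained with DAPI. Nuclear γH2AX foci were scored by immunofluorescence as a marker of DNA double-strand breaks.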

A549 [7] = assay: Induction of DNA double stranded breaks in human A549 cells assessed as increase in p73 protein levels at 1 to 10 uM incubated for 12 hrs by Western blotting; format: functional, cell-based; in short: as §2
A549 [8] = assay: Induction of DNA double stranded breaks in human A549 cells assessed as increase in ATM phosphorylation levels at 1 to 10 uM incubated for 12 hrs by Western blotting; format: functional, cell-based; in short: as §2
A549 [9] = assay: Induction of cell cycle arrest in human A549 cells assessed as increase in cyclin B1 protein level at 1 to 10 uM incubated for 12 hrs by Western blotting; format: functional, cell-based
In short: (§3)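 For G2/M regulators, A549 cells were exposed 12 h to 1, 5 or 10 μM and analysed by western blotting for cyclin B1 and cdc2(p34).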

A549 [10] = assay: Induction of cell cycle arrest in human A549 cells assessed as increase in cdc2(p34) protein level at 1 to 10 uM incubated for 12 hrs by Western blotting; format: functional, cell-based; in short: as §3
A549 [11] = assay: Induction of cell cycle arrest in human A549 cells assessed as increase in accumulation at G2/M phase at 1 to 5 uM incubated for 12 hrs by propidium iodide staining based FACS analysis
A549 [12] = assay: Induction of cell cycle arrest in human A549 cells assessed as reduction in accumulation at G1 phase at 1 to 5 uM incubated for 12 hrs by propidium iodide staining based FACS analysis

Sequence of DNA topoisomerase 2-alpha (Homo sapiens) (P11388 whole entry): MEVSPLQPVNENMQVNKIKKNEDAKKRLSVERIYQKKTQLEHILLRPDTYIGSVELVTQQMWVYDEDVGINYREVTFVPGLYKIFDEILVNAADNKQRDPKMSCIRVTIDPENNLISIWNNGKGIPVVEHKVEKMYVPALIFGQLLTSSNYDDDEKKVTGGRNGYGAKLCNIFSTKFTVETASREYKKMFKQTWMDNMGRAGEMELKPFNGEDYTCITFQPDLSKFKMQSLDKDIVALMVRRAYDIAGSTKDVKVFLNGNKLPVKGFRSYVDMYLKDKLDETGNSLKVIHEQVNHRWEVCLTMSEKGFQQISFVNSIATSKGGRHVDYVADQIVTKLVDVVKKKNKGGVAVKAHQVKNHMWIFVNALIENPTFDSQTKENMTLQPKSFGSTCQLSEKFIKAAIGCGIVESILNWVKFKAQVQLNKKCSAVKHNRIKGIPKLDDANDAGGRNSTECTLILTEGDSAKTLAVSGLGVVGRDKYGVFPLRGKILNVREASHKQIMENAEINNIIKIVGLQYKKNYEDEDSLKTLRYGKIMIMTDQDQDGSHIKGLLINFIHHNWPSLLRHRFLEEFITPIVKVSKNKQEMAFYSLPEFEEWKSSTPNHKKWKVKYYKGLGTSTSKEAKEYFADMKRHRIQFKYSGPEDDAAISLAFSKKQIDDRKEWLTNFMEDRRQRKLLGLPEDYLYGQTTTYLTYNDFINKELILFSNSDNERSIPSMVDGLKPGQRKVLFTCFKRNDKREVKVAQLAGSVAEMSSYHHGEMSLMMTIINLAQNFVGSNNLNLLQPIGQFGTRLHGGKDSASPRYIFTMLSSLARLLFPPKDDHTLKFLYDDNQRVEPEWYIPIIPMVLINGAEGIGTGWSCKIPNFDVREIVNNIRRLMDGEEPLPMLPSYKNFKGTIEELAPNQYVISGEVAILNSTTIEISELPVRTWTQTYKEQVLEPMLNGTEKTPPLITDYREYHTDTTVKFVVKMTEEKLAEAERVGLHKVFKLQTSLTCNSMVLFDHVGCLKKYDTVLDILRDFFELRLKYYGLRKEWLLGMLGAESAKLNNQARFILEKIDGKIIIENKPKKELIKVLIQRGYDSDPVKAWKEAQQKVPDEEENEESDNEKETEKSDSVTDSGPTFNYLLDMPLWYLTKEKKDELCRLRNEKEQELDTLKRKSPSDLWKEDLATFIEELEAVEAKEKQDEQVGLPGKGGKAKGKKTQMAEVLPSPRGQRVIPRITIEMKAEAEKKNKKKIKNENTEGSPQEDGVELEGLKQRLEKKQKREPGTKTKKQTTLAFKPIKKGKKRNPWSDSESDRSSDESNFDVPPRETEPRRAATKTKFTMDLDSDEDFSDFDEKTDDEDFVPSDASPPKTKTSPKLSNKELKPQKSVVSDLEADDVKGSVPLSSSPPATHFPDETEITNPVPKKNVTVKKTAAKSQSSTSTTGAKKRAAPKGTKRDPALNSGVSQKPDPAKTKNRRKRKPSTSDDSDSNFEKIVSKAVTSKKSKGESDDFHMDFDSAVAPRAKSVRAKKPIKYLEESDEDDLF

In the case of COc1cc([C@@H]2c3cc4c(cc3[C@@H](Nc3nc(CC(=O)NC5CCCCC5)cs3)[C@H]3COC(=O)[C@H]23)OCO4)cc(OC)c1O, the pIC50 (A549 [1]) was 5.03, the pIC50 (HepG2) was 4.79 and the pIC50 (HeLa) was 4.97. The pIC50 (LoVo) was 4.72 and the pIC50 (WI-38) was 4.11.

COc1cc([C@@H]2c3cc4c(cc3[C@@H](Nc3nc(CC(=O)N5CCN(C6CCCC6)CC5)cs3)[C@H]3COC(=O)[C@H]23)OCO4)cc(OC)c1O gave a pIC50 (A549 [1]) of 5.89, a pIC50 (HepG2) of 5.07 and a pIC50 (HeLa) of 5.36. For the same compound, the pIC50 (LoVo) was 5.04, the pIC50 (WI-38) was 4.18 and the inhibition (A549 [2]) was “Dose-dependent effect”. The inhibition (A549 [3]) was “Dose-dependent effect”, the inhibition [4] was “Active” and the Activity (A549 [5]) was “Dose-dependent effect”. The Activity (A549 [6]) was “Active”, the Activity (A549 [7]) was “Dose-dependent effect” and the Activity (A549 [8]) was “Dose-dependent effect”. The Activity (A549 [9]) was “Dose-dependent effect”, the Activity (A549 [10]) was “Dose-dependent effect” and the Activity (A549 [11]) was “Dose-dependent effect”. For the same compound, the Activity (A549 [12]) was “Dose-dependent effect”.

Work on COc1cc([C@@H]2c3cc4c(cc3[C@@H](Nc3nc(CC(=O)N5CCOCC5)cs3)[C@H]3COC(=O)[C@H]23)OCO4)cc(OC)c1O yielded a pIC50 (A549 [1]) of 4.73, a pIC50 (HepG2) of 4.82 and a pIC50 (HeLa) of 4.83. It also gave a pIC50 (LoVo) of 4.43 and a pIC50 (WI-38) of 4.47.

In the case of COc1cc([C@@H]2c3cc4c(cc3[C@@H](Nc3nc(CC(=O)N5CCN(C)CC5)cs3)[C@H]3COC(=O)[C@H]23)OCO4)cc(OC)c1O, the pIC50 (A549 [1]) was 4.65, the pIC50 (HepG2) was 4.73 and the pIC50 (HeLa) was 4.78. For the same compound, the pIC50 (LoVo) was 4.56 and the pIC50 (WI-38) was 4.55.

COc1cc([C@@H]2c3cc4c(cc3[C@@H](O[C@@H]3O[C@@H]5CO[C@@H](C)O[C@H]5[C@H](O)[C@H]3O)[C@H]3COC(=O)[C@H]23)OCO4)cc(OC)c1O [ETOPOSIDE] was tested, and the pIC50 (A549 [1]) was 5.04, the pIC50 (HepG2) was 5.04 and the pIC50 (HeLa) was 4.95. It also gave a pIC50 (LoVo) of 4.73 and a pIC50 (WI-38) of 4.59.

In the case of COc1cc([C@@H]2c3cc4c(cc3[C@@H](Nc3nc(CC(=O)NC5CC5)cs3)[C@H]3COC(=O)[C@H]23)OCO4)cc(OC)c1O, the pIC50 (A549 [1]) was 4.95, the pIC50 (HepG2) was 4.99 and the pIC50 (HeLa) was 4.76. The pIC50 (LoVo) was 4.72 and the pIC50 (WI-38) was 4.25.

Work on COc1cc([C@@H]2c3cc4c(cc3[C@@H](Nc3nc(CC(=O)NC5CCCC5)cs3)[C@H]3COC(=O)[C@H]23)OCO4)cc(OC)c1O yielded a pIC50 (A549 [1]) of 5.04, a pIC50 (HepG2) of 4.72 and a pIC50 (HeLa) of 4.85. It also gave a pIC50 (LoVo) of 4.68 and a pIC50 (WI-38) of 4.54.

CCOC(=O)c1csc(N[C@@H]2c3cc4c(cc3[C@@H](c3cc(OC)c(O)c(OC)c3)[C@H]3C(=O)OC[C@@H]32)OCO4)n1 was tested, and the pIC50 (A549 [1]) was 6.80, the pIC50 (HepG2) was 6.89 and the pIC50 (HeLa) was 5.25. For the same compound, the pIC50 (LoVo) was 5.30, the pIC50 (WI-38) was 4.26 and the inhibition (A549 [2]) was “Dose-dependent effect”. For the same compound, the inhibition (A549 [3]) was “Dose-dependent effect”, the inhibition [4] was “Active” and the Activity (A549 [5]) was “Dose-dependent effect”. For the same compound, the Activity (A549 [6]) was “Active”, the Activity (A549 [7]) was “Dose-dependent effect” and the Activity (A549 [8]) was “Dose-dependent effect”. For the same compound, the Activity (A549 [9]) was “Dose-dependent effect”, the Activity (A549 [10]) was “Dose-dependent effect” and the Activity (A549 [11]) was “Dose-dependent effect”. For the same compound, the Activity (A549 [12]) was “Dose-dependent effect”.

With COc1cc([C@@H]2c3cc4c(cc3[C@@H](Nc3nc(CC(=O)O)cs3)[C@H]3COC(=O)[C@H]23)OCO4)cc(OC)c1O the pIC50 (A549 [1]) was 5.08, the pIC50 (HepG2) was 5.03 and the pIC50 (HeLa) was 5.06. The pIC50 (LoVo) was 4.99 and the pIC50 (WI-38) was 4.37.

In the case of CCOC(=O)Cc1csc(N[C@@H]2c3cc4c(cc3[C@@H](c3cc(OC)c(O)c(OC)c3)[C@H]3C(=O)OC[C@@H]32)OCO4)n1, the pIC50 (A549 [1]) was 5.03, the pIC50 (HepG2) was 6.92 and the pIC50 (HeLa) was 4.90. For the same compound, the pIC50 (LoVo) was 5.15 and the pIC50 (WI-38) was 4.35.
